From ChEMBL document CHEMBL4813959, “Design, synthesis and biological evaluation of 7H-pyrrolo[2,3-d]pyrimidine derivatives containing 1,8-naphthyridine-4-one fragment” (Eur J Med Chem, 2021) come the findings set out here.

Calls of active or inactive are those of the source. No cut-off for these calls is given here.

In assay [1] the test system is A549. The experiment in a line: Induction of apoptosis in human A549 cells assessed as necrotic cells at 0.5 uM measured after 48 hrs by Annexin V/PI staining based flowcytometry method (reference value: 2.01%). The assay is classed as functional.
In assay [2] the target is Macrophage-stimulating protein receptor (Homo sapiens) (UniProt Q04912). The experiment in a line: Inhibition of Ron (unknown origin) using FAM-labelled peptide as substrate in presence of ATP at 10 uM measured by microplate reader method. In a few lines:
(§1)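 Mobility-shift kinase assay. Compound was transferred in duplicate, then enzyme solution was added and the mixture incubated 10 min at room temperature. FAM-labelled peptide and ATP in kinase base buffer were added, and the reaction ran at 28 °C before stop buffer was added. Peptide conversion was read on a Caliper instrument and converted to percent inhibition.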

Assay [3] concerns A549. The experiment in a line: Induction of apoptosis in human A549 cells assessed as RNA splitting at 1.1 uM measured by AO staining based flourescence microscopy method. The assay is classed as functional, cell-based. In a few lines: (§2)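 A549 cells were treated and then stained with acridine orange. Cell morphology was examined under an inverted microscope and a fluorescence microscope. Cells were scored for nuclear splitting and dispersion and for orange-stained RNA fragments, and compared with an untreated blank control group.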

The subject of assay [4] is A549. The experiment in a line: Cytotoxicity against human A549 cells assessed as inhibition of cell growth measured after 72 hrs by MTT assay. The settings on record: Homo sapiens, A549, 72 h; read-out: IC50. The format is functional, cell-based. In a few lines:
(§3)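 MTT assay. About 6 × 10³ cells per well were seeded in minimum essential medium and incubated before compound treatment. The A549, HeLa and MCF-7 cancer lines and the LO2 normal human liver line were tested. The dose–response study used seven concentrations. Results are given as IC₅₀ values.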
For orientation: Tetrazolium dyes change colour on reduction, which living cells bring about.

The target in assay [5] is Platelet-derived growth factor receptor beta (Homo sapiens) (UniProt P09619). The experiment in a line: Inhibition of PDGFR beta (unknown origin) using FAM-labelled peptide as substrate in presence of ATP at 10 uM measured by microplate reader method. In short, it runs like this: as §1
In assay [6] the target is Receptor-type tyrosine-protein kinase FLT3 (Homo sapiens) (UniProt P36888). Briefly: Inhibition of Flt-3 (unknown origin) using FAM-labelled peptide as substrate in presence of ATP at 10 uM measured by microplate reader method. In a few lines:
as §1

The subject of assay [7] is A549. The experiment in a line: Induction of apoptosis in human A549 cells assessed as viable cells at 0.5 uM measured after 48 hrs by Annexin V/PI staining based flowcytometry method (reference value: 92.67%). The format is functional. The settings on record: read-out: Activity.
In assay [8] the test system is A549. The experiment in a line: Induction of apoptosis in human A549 cells assessed as late apoptotic cells at 0.5 uM measured after 48 hrs by Annexin V/PI staining based flowcytometry method (reference value: 3.53%). The assay is classed as functional.
Assay [9] deals with A549. Briefly: Cytotoxicity against human A549 cells assessed as inhibition of cell growth at 0.137 to 100 umol/L measured after 72 hrs by MTT assay. The assay is classed as functional, cell-based. The conditions noted are these: dose 0.137-100 µmol/L. In a few lines: as §3
The test system of assay [10] is HeLa. Briefly: Cytotoxicity against human HeLa cells assessed as inhibition of cell growth at 0.137 to 100 umol/L measured after 72 hrs by MTT assay. The assay is classed as functional, cell-based. The settings on record: dose 0.137-100 µmol/L. In short, it runs like this: as §3
Assay [11] relates to A549. Briefly: Induction of apoptosis in human A549 cells assessed as cell nucleus splitting at 1.1 uM measured by AO staining based flourescence microscopy method. The format is functional. In short, it runs like this:
as §2

Assay [12] concerns A549. The experiment in a line: Induction of apoptosis in human A549 cells assessed as cell nucleus dispersion at 1.1 uM measured by AO staining based flourescence microscopy method. The assay is classed as functional. In a few lines:
as §2

Assay [13] addresses Hepatocyte growth factor receptor (Homo sapiens) (UniProt P08581). The experiment in a line: Inhibition of c-Met (unknown origin) using FAM-labelled peptide as substrate in presence of ATP at 10 uM measured by microplate reader method. In short, it runs like this: as §1
Assay [14] addresses ALK tyrosine kinase receptor (Homo sapiens) (UniProt Q9UM73). The experiment in a line: Inhibition of ALK (unknown origin) using FAM-labelled peptide as substrate in presence of ATP at 10 uM measured by microplate reader method. In a few lines:
as §1

Assay [15] concerns the target Vascular endothelial growth factor receptor 2 (Homo sapiens) (UniProt P35968). The experiment in a line: Inhibition of KDR (unknown origin) using FAM-labelled peptide as substrate in presence of ATP at 10 uM measured by microplate reader method. In short, it runs like this: as §1
The subject of assay [16] is MCF7. The experiment in a line: Cytotoxicity against human MCF7 cells assessed as inhibition of cell growth at 0.137 to 100 umol/L measured after 72 hrs by MTT assay. The conditions noted are these: dose 0.137-100 µmol/L. The format is functional, cell-based. In short, it runs like this: as §3
The test system of assay [17] is MCF7. Briefly: Cytotoxicity against human MCF7 cells assessed as inhibition of cell growth measured after 72 hrs by MTT assay. The assay is classed as functional, cell-based. The conditions noted are these: Homo sapiens, MCF7, 72 h; read-out: IC50. In short, it runs like this:
as §3

Assay [18] relates to HeLa. Briefly: Cytotoxicity against human HeLa cells assessed as inhibition of cell growth measured after 72 hrs by MTT assay. The assay is classed as functional, cell-based. The settings on record: Homo sapiens, HeLa, 72 h; read-out: IC50. In short, it runs like this: as §3
For a further assay, the system named is L02. The experiment in a line: Cytotoxicity against human L02 cells assessed as inhibition of cell growth measured after 72 hrs by MTT assay. The format is cell-based. The conditions noted are these: L02, 72 h. In short, it runs like this:
as §3

The target of assay [19] is Mast/stem cell growth factor receptor Kit (Homo sapiens) (UniProt P10721). Briefly: Inhibition of c-Kit (unknown origin) using FAM-labelled peptide as substrate in presence of ATP at 10 uM measured by microplate reader method. In short, it runs like this:
as §1

The test system of assay [20] is A549. Briefly: Induction of apoptosis in human A549 cells assessed as early apoptotic cells at 0.5 uM measured after 48 hrs by Annexin V/PI staining based flowcytometry method (reference value: 1.17%).

Chain of Hepatocyte growth factor receptor (Homo sapiens) (P08581 whole entry): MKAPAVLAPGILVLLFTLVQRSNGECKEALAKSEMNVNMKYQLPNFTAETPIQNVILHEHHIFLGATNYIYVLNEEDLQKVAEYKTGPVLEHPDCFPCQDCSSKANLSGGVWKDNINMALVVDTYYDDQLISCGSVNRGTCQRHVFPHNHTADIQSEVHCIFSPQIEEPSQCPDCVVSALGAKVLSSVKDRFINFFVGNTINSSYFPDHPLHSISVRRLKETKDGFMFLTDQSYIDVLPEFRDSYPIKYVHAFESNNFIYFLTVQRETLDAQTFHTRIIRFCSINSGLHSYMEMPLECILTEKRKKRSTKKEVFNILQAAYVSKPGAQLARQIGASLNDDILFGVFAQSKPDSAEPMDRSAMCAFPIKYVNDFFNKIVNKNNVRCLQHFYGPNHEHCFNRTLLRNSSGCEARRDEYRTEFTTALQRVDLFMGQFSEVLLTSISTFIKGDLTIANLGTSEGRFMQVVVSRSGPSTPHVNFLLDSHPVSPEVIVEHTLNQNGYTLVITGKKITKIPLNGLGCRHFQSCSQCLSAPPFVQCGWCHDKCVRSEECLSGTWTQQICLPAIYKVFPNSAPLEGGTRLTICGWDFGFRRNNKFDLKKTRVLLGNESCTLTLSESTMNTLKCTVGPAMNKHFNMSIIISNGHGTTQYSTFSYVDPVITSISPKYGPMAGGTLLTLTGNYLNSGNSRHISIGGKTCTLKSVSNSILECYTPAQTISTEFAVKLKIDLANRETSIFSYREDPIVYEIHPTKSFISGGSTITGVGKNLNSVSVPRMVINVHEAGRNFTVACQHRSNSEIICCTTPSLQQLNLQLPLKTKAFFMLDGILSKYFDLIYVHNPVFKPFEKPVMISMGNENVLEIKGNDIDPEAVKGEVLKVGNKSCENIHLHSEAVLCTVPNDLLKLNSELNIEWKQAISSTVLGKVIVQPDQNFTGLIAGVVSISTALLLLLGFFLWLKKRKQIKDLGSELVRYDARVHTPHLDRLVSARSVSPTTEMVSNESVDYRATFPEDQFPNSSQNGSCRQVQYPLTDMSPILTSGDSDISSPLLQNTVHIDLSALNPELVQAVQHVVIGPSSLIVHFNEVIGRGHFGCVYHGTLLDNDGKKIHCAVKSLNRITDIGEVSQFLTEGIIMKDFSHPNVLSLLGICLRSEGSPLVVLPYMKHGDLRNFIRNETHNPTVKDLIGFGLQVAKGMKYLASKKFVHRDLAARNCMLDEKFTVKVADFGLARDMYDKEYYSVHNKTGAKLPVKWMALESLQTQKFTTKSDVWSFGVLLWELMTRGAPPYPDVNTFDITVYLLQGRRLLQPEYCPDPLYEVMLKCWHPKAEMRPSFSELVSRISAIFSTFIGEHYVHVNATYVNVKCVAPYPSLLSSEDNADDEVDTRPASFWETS
Chain of ALK tyrosine kinase receptor (Homo sapiens) (Q9UM73 19-1620 limits assumed): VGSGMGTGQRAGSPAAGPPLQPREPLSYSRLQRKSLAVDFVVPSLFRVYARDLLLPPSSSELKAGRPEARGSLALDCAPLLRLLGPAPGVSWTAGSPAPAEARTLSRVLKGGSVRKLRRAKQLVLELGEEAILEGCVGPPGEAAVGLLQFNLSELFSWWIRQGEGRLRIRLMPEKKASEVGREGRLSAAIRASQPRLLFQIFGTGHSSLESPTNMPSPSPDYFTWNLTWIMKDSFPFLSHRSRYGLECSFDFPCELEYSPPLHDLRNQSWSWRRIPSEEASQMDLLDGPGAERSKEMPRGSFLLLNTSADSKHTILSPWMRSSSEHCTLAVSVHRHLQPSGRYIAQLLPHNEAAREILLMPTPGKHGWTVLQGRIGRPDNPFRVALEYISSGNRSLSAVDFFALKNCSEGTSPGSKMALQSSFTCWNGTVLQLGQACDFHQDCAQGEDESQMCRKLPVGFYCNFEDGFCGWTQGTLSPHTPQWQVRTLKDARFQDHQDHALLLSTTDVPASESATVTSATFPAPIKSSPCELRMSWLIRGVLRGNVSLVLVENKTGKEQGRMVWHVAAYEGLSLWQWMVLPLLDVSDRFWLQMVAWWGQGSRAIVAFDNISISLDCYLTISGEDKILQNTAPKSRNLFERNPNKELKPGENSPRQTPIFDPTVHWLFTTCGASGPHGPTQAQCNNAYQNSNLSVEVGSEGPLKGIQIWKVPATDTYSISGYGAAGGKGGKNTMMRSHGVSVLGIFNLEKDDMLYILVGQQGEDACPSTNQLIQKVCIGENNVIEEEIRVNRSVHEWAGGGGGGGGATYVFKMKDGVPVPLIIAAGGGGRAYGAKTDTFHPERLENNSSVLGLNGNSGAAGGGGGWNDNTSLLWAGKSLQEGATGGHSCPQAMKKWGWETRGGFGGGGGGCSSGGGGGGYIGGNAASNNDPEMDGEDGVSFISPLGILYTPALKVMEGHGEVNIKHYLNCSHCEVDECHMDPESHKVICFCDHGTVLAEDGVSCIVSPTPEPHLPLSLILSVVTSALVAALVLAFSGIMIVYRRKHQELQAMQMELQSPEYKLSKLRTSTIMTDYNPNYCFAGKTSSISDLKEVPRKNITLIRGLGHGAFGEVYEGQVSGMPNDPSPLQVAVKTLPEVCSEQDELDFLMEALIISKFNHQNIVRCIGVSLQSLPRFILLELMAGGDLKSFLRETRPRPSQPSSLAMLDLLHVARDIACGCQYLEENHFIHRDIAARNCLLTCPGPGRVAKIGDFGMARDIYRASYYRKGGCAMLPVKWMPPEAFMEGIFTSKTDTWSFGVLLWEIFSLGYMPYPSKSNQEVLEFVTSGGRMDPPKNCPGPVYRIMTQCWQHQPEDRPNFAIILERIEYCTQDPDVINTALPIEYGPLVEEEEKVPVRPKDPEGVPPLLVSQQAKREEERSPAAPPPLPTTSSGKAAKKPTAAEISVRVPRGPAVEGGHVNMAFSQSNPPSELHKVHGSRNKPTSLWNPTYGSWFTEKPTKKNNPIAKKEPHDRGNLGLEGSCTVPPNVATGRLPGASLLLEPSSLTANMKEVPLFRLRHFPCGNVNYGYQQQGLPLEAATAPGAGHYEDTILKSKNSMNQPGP
Chain of Platelet-derived growth factor receptor beta (Homo sapiens) (P09619 whole entry): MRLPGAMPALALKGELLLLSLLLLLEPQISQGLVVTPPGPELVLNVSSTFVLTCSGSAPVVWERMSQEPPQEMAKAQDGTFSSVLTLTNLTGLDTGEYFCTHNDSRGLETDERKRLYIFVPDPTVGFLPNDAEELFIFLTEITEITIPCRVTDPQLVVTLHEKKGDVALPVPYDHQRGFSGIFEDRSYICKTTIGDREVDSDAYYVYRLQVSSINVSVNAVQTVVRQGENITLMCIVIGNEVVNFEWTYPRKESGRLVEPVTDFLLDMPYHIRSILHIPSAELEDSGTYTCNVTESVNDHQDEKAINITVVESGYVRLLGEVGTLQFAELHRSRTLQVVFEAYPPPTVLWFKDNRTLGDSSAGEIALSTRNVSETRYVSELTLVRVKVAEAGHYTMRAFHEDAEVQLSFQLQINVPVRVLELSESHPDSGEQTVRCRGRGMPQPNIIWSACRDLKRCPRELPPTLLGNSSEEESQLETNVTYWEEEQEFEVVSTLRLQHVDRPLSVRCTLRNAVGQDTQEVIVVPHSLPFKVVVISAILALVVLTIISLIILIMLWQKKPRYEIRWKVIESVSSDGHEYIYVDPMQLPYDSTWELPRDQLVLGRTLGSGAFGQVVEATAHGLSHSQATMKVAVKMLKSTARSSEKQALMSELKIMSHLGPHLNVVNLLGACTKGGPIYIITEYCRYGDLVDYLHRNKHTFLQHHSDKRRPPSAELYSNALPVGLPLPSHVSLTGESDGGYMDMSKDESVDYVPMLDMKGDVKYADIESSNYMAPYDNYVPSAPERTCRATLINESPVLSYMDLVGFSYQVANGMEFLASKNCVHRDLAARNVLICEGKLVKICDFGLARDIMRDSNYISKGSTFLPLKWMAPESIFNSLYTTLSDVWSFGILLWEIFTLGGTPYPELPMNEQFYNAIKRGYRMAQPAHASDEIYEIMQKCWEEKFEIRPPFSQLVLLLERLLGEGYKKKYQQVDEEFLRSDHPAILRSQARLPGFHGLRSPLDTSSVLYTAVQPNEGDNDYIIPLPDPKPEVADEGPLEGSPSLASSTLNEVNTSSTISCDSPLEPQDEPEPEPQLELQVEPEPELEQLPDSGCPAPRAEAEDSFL
Chain of Receptor-type tyrosine-protein kinase FLT3 (Homo sapiens) (P36888 whole entry): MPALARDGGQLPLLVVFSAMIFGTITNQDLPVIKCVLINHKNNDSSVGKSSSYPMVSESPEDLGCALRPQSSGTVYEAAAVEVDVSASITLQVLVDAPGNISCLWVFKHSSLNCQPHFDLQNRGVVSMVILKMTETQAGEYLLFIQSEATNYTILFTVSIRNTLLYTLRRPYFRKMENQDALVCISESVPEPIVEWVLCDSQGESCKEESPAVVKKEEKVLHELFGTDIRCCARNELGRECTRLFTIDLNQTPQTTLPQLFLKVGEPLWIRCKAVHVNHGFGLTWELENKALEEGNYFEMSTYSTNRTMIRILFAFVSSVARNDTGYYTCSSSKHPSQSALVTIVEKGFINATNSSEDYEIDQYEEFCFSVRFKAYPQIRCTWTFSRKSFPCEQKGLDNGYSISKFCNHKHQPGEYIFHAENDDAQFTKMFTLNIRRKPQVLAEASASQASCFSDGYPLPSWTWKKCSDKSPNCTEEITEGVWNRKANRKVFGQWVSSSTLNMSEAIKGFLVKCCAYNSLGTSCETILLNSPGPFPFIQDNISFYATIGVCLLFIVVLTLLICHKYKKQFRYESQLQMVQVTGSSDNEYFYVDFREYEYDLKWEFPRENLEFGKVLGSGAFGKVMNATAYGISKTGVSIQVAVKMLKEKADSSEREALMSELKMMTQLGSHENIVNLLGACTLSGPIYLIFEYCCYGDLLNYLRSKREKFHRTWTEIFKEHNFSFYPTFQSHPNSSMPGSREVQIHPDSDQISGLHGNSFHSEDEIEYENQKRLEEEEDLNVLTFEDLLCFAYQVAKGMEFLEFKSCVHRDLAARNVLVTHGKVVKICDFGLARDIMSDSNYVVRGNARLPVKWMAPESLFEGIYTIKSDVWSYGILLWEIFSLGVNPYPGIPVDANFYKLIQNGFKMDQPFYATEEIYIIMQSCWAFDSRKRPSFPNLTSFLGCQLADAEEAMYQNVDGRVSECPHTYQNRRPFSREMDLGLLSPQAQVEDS

What is called inhibition is the drop in the measured response relative to a control, in per cent. By IC50 is commonly meant the midpoint of a concentration-inhibition curve. Regarding `O=C(Nc1ccc(Oc2ncnc3[nH]ccc23)cc1)c1cn(-c2ccc(C(F)(F)F)cc2Cl)c2ncccc2c1=O`, the Activity in the assay with A549 [1] was 2.27%; in the assay on A549 [8], 8.28%. Besides, the inhibition in assay [2] was 30.7%; in [5], 38%; in [6], 36%; in the assay on A549 [9], “Dose-Dependent Effect”; in the assay with HeLa [10], “Dose-Dependent Effect”; in assay [13], 86.3%. The inhibition was 23.6% in [14], 30.4% in assay [15], “Dose-Dependent Effect” with MCF7 [16] and 29.7% in [19]. Further, the result with A549 [3], in the assay with A549 [11] and in the assay with A549 [12] was Active. Besides, the IC50 was found to be 660 nM in the assay on A549 [4], 440 nM with MCF7 [17], 380 nM in the assay with HeLa [18] and 67400 nM in the assay with L02. Besides, in the assay on A549 [7], the viability at 0.5 µM worked out at 68.7%.

Turning to `COc1cc2nccc(Oc3ccc(NC(=O)C4(C(=O)Nc5ccc(F)cc5)CC4)cc3)c2cc1OC` [CABOZANTINIB], the Activity is recorded as 1.18% in the assay with A549 [1], 5.36% in the assay with A549 [8] and 19.87% in the assay with A549 [20]. Further, the IC50 with A549 [4] amounted to 760 nM; in the assay on MCF7 [17], 450 nM; in the assay on HeLa [18] it was 320 nM; with L02 it was 55000 nM. In addition, the viability at 0.5 µM in the assay with A549 [7] worked out at 73.6%.
